From ChEMBL document CHEMBL1130035, “Aroyl(aminoacyl)pyrroles, a new class of anticonvulsant agents” (J Med Chem, 1997)
Active and inactive are the calls of the source. No cut-off for these calls is given here.

What was measured:
[1] = (§1) Minimal motor impairment was measured in mouse by rotating rod test upon intraperitoneal administration; type: toxicity; conditions: in vivo, ip
Outline: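 Mouse rotorod (rotating rod) test for minimal motor impairment after ip dosing, run alongside the MES and scMET screens. Reported as TD50 (mg/kg) ip with 95% confidence limits.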

[2] = (§2) Ratio of TD50/ED50; TI indicates Therapeutic index; conditions: read-out: TI
Outline: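 Protective index calculated as TD50 (rotorod, ip) divided by MES ED50 (ip), both in mg/kg.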

Mus musculus [3] = assay: Anticonvulsant activity in mouse maximal electroshock seizure test following i.p. administration.; type: functional; conditions: ip
Outline: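 Test agent given ip as a suspension at 30, 100 and 300 mg/kg to one to four mice, observed at 30 min and, in a separate test, at 4 h. Quantified values are ED50 (mg/kg) with 95% confidence limits.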

Mus musculus [4] = assay: Ability to block seizures induced by bicuculline after intraperitoneal administration.; type: functional; conditions: ip
[5] = Minimal motor impairment was measured in rat by overt evidence of ataxia upon intraperitoneal administration; conditions: in vivo, ip
Rattus norvegicus [6] = assay: Compound was tested for anticonvulsant activity by maximal electroshock seizure(MES) test in rat upon intraperitoneal administration; type: functional; conditions: ip
[7] = Toxic dose was measured in mouse by rotating rod test; conditions: in vivo
[8] = Ratio of TD50/ED50.; type: ADME; conditions: read-out: TI
Outline: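 Maximal electroshock seizure ED50 was determined with ip dosing and reported in mg/kg with 95% confidence limits. TD50 was determined ip by the rotating rod test for minimal motor impairment, and in some cases by overt ataxia. Protective index = TD50/ED50.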

Mus musculus [9] = assay: Effective dose was determined by Maximum Electroshock Seizure test after intraperitoneal dose in mouse; conditions: ip
[10] = Toxic dose was measured in rat by rotating rod test.; conditions: in vivo
Rattus norvegicus [11] = assay: Minimal motor impairment was measured in rat by rotating rod test upon intraperitoneal administration; conditions: ip
[12] = as §2
Mus musculus [13] = assay: Ability to block seizures induced by bicuculline after intraperitoneal administration; NA indicates not active; type: functional, organism-based
Mus musculus [14] = assay: as §1; conditions: ip

Row | SMILES | TD50 [1] | selectivity ratio [2] | ED50 (Mus musculus [3]) | TD50 [5] | ED50 (Rattus norvegicus [6]) | also measured
1 | CCN(CC)CC(=O)c1cc(C(=O)c2ccc(OC)cc2)n(C)c1.Cl | 45.1 mg/kg | 1.37 | 33 mg/kg | – | – | –
2 | Cn1cc(C(=O)CN2CCCC2)cc1C(=O)c1cccc(Cl)c1.[O-][Cl+3]([O-])([O-])O | 55.6 mg/kg | 3.38 | 16.5 mg/kg | – | – | –
3 | Cc1c(C(=O)CN2CCCCC2)c(C)n(C)c1C(=O)c1ccc(Cl)cc1 | 113 mg/kg | 4.73 | 23.9 mg/kg | > 500 mg/kg | 28.1 mg/kg | ED50 (Mus musculus [4]): 25.2 mg/kg
4 | Cc1c(C(=O)CN2CCCC2)c(C)n(C)c1C(=O)c1ccc(Cl)cc1Cl.Cl | 23.8 mg/kg | 2.3 | 10.3 mg/kg | > 200 mg/kg | 19 mg/kg | –
5 | CCN(CC)CC(=O)c1c(C)c(C(=O)c2ccc(Cl)cc2Cl)n(C)c1C | 50.6 mg/kg | 3.38 | 14.9 mg/kg | > 500 mg/kg | 19.4 mg/kg | –
6 | O=C1NC(=O)C(c2ccccc2)(c2ccccc2)N1 [PHENYTOIN] | – | – | – | – | – | TD50 [7]: 42.8 mg/kg; selectivity ratio [8]: 6.6; ED50 (Mus musculus [9]): 6.48 mg/kg; TD50 [10]: > 500 mg/kg
7 | Cl.Cn1cc(C(=O)CN2CCOCC2)cc1C(=O)c1cccc(Cl)c1 | 110 mg/kg | 2.96 | 37.4 mg/kg | > 500 mg/kg | 72 mg/kg | –
8 | Cn1cc(C(=O)c2ccc(Cl)cc2)cc1C(=O)CN1CCCCC1 | 141 mg/kg | 2.36 | 59.7 mg/kg | – | – | –
9 | CCN(CC)CC(=O)c1c(C)c(C(=O)c2ccc(Cl)cc2)n(C)c1C | 37.7 mg/kg | 3.65 | 10.3 mg/kg | > 250 mg/kg | 15.5 mg/kg | –
10 | Cn1cc(C(=O)CN2CCCCC2)cc1C(=O)c1ccc(Cl)cc1 | 74.2 mg/kg | 3.05 | 24.4 mg/kg | 342 mg/kg | 8.4 mg/kg | –
11 | Cc1c(C(=O)CN2CCCC2)c(C)n(C)c1C(=O)c1ccc(Cl)cc1 | 54.8 mg/kg | 3.6 | 15.2 mg/kg | 203 mg/kg | 16.2 mg/kg | –
12 | CCN(CC)CC(=O)c1cc(C(=O)c2ccc(Cl)cc2)n(C)c1.Cl | 40.5 mg/kg | 2.81 | – | > 500 mg/kg | 19.3 mg/kg | –
13 | Cl.Cn1cc(C(=O)CNC23C[C@H]4C[C@@H](C2)C[C@@H](C3)C4)cc1C(=O)c1ccccc1Cl | > 250 mg/kg | > 1.57 | 159 mg/kg | – | – | –
14 | CCCC(CCC)C(=O)O [VALPROIC ACID] | – | – | – | – | – | TD50 (Rattus norvegicus [11]): 859 mg/kg
15 | Cl.Cn1cc(C(=O)CN2CCCCCC2)cc1C(=O)c1ccc(Cl)cc1 | 46.1 mg/kg | 1.67 | 27.5 mg/kg | > 500 mg/kg | 22 mg/kg | –
16 | NC(=O)N1c2ccccc2C=Cc2ccccc21 [CARBAMAZEPINE] | – | – | 9.9 mg/kg | – | 36 mg/kg | selectivity ratio [12]: 4.93; ED50 (Mus musculus [13]): inactive; TD50 (Mus musculus [14]): 47.8 mg/kg
17 | O=C(CN1CCOCC1)c1c[nH]c(C(=O)c2ccc(Cl)cc2)c1 | 84.1 mg/kg | 0.98 | 86.2 mg/kg | 88 mg/kg | 41 mg/kg | –
18 | Cc1c(C(=O)CN2CCOCC2)c(C)n(C)c1C(=O)c1ccc(Cl)cc1 | 233 mg/kg | 2.66 | 87.6 mg/kg | – | – | –
19 | Cn1cc(C(=O)CN2CCCC2)cc1C(=O)c1ccc(Cl)cc1 | 240 mg/kg | 4.89 | 49.1 mg/kg | > 500 mg/kg | 17.9 mg/kg | –
